Rows were chosen to be rich in hits. Some 3.4% of all compounds tested hit in one or more screens of this group.
ANO1 block: mouse TMEM16A channel inhibition, primary screen | Q8BHY3 | HEK293 TMEM16A/YFP iodide influx fluorescence, ionomycin | normalized B-score (activity score, 25-100; higher = stronger inhibition) at 10 µM | 1.2% of 310,000 active | AID 588511;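 active = ratio plate-corrected score three or more library SD toward inhibition, starting fluorescence score within five deviations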;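 also: score derived from kinetic fluorescence span divided by baseline fluorescence per well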
MC4R barr agon: human MC4R agonism via beta-arrestin | U2OS MC4R beta-arrestin complementation, luminescence; percent of melanotan II response, DMSO zero | activation, % at 8.9 µM | 0.98% of 360,000 active | P32245;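 active = activation above a per-plate cutoff, the mean activation of sample wells on that plate plus 3 SD, cut at about 8% in these data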
MIN6 prolif: inducers of beta-cell replication in MIN6 cells. 0.29% of 330,000 active. proliferation, % at 10 µM. MIN6 cells proliferation, ATPlite luminescence, 48 h; cells starved in 0.2% serum; 100% = growth in 10% serum. AID 2380;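 active = compounds whose signal lies at least 3.5 SD above the mean of all wells on their plate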;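 also: 0% = DMSO-treated cells in low-serum medium and 100% = 10% serum control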
MC4R antag cAMP: antagonists of human melanocortin 4 receptor (MC4R) | P32245 | MC4R-expressing cells, MTII-stimulated cAMP, LANCE TR-FRET | inhibition, % at 6.5 µM | 0.48% of 360,000 active;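 active = inhibition above its plate's cutoff, the mean of tested wells on that plate plus 3 SD, cut at about 29% in these data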;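 also: 0% = Melanotan II alone and 100% = Melanotan II plus saturating MCL0020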
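Material: human MC4R-expressing U2OS cells. Probe or stimulus: Melanotan II challenge. Dosing: 6.5 µM single dose. Times: 30-min compound, 1-h challenge, 1-h detection, room temperature. Technique: TR-FRET with Eu-cAMP and labeled anti-cAMP, 671 nm. Replication: singlicate.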
ANO1 activ: mouse TMEM16A channel activation, primary screen. Q8BHY3. HEK293 TMEM16A/YFP-H148Q/I152L, iodide quench fluorescence; stronger effect = lower value. B-score at 10 µM. 0.3% of 340,000 active;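 active = fluorescence-ratio B-score plate-corrected deviation score at least 3 library SD below zero, with starting fluorescence score within 5 deviations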;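 also: channel opened by trigger with iodide after compound preincubation; score built on the fluorescence ratio of max minus min over baseline; more negative score means more quench and so TMEM16A activation or potentiation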
HTR2A ag: agonists of mouse serotonin 5-HT2A receptor (HTR2A) | CHO-K1 mHTR2A beta-arrestin complementation, luminescence; percent of 30 µM serotonin response | activation, % at 7.6 µM | 0.66% of 360,000 active;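 active = activation above a run cutoff, the mean activation of all tested compounds plus 3 SD, cut at about 14% in these data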;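 also: 0% = plate median of compound wells and 100% = 30 µM serotonin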
Target sequence (P35363 whole entry, looked up): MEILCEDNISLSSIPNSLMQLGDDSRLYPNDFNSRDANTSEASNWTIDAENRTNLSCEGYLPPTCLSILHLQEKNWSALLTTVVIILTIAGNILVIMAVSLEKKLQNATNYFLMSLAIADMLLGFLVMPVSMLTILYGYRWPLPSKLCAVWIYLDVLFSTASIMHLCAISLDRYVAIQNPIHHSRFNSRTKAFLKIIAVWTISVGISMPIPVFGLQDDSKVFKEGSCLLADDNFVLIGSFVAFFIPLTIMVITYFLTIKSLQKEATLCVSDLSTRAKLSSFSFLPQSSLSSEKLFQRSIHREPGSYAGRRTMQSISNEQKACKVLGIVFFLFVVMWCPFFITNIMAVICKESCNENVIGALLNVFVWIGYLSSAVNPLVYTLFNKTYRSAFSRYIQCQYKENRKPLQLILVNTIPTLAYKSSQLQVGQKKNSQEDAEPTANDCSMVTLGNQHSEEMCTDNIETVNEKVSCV
* marks the source's active call; other numbers are inactive results; i = inactive; / = not tested or not shown.

SMILES | ANO1 block | MC4R barr agon | MIN6 prolif | MC4R antag cAMP | ANO1 activ | HTR2A ag
Cn1c(O)c(C=Nc2ccc(N3CCOCC3)cc2)c(=O)n(C)c1=S | / | -1 | / | 1 | -4.8* | 2
O=C(Cc1ccccc1F)Nc1nc(-c2ccc(F)cc2)cs1 | 25* | -1 | 0 | 3 | i | -8
CCOC(=O)[C@]12CCCC=C1N(CCc1ccc(OC)c(OC)c1)C(=O)[C@H](CC(=O)NCCc1ccccc1OC)C2 | / | / | / | / | / | -2
Cc1ccc(NC(=O)C(NC2CCCc3ccccc32)c2ccccc2)cc1Cl (stereo unspecified) | i | 7 | -5 | 3 | i | 1
COc1ccc(CCNC(=O)c2cccc(NS(=O)(=O)c3ccccc3F)c2)cc1OC | i | 0 | -2 | 6 | i | 2
COCCCn1c(SCC(=O)Nc2ccc(NC(C)=O)cc2)nc2sc3c(c2c1=O)CCC3 | i | -1 | 1 | 7 | i | 11
CCOC(=O)C(=O)N(C)c1c(CC)nc2c(OCCC3CCCCC3)cccn12 | / | -2 | / | 8 | / | -4
CC12CCC(=O)C=C1C(F)CC1C2C(O)CC2(C)C1CCC2(O)C(=O)CO (stereo unspecified) | / | 1 | / | 1 | i | 12
c1nc(C2CCCCC2)cc2cc3c(cc12)OCO3 | / | 2 | -3 | 10 | / | 0
CCn1c(C)nc2cc(C(=O)N/N=C/c3ccc(O)cc3)ccc21 | i | 0 | -3 | 11 | i | -3
CN(C)C(=O)c1cccc(-c2cnc3c(NC=O)cc(-c4ccc(N(C)C)cc4)cn23)c1 | / | 8.6* | / | -18 | / | -5
O=C(NCCNS(=O)(=O)c1cccc(C(F)(F)F)c1)c1cc(OCC(F)(F)F)ccc1OCC(F)(F)F | i | 28* | -1 | 3 | i | 7
COc1ccc(C2=Nc3ccccc3N(C(=O)c3ccc(C)cc3)C2C(=O)Nc2c(C)cccc2C)cc1 (stereo unspecified) | / | / | / | / | / | -5
O=C1C=C(O)c2cccc(O)c2C1=O | i | -1 | -5 | 6 | i | -2
COC(=O)c1cc(Br)ccc1NC(=O)CSCc1c(C)noc1C | / | 2 | 3 | 14 | i | 2
CCC(C)C(CO)NCCCn1cnc2c(SC)ncnc21 (stereo unspecified) | / | -1 | / | 2 | / | 2
O=C1NC(=S)NC(=O)C1=Cc1ccccc1C(=O)O | / | 0 | / | 2 | i | 0
COc1cc(OC)nc(NC(C)=O)n1 | i | -1 | -2 | 0 | i | -4
O=C(O)CCSCCCN1C(=O)c2cccc3cccc(c23)C1=O | i | -1 | 2 | 0 | i | 1
CCN(CC)C(=O)CC(c1ccc(OC)cc1)c1c(O)cc(OC)cc1OC (stereo unspecified) | i | 0 | 1 | 1 | -9.9* | 4
Cc1ccc(SC/C(O)=C(\C#N)c2nc3ccccc3n2C)cc1 | i | 8.3* | -3 | 7 | i | 2
COc1ccc(-c2c[n+]3c(n2-c2ccccc2)SCC3)cc1OC | i | -1 | -2 | 8 | -29* | 3
COCCn1c(-c2ccc(OC(F)(F)C(F)C(F)(F)F)cc2)nc2c1c(=O)[nH]c(=O)n2CC(C)C (stereo unspecified) | 100* | 1 | -7 | 15 | i | -7
CCCNC(=O)C1(C)CCN(C(=O)Cc2ccc3ccccc3c2)C1 (stereo unspecified) | / | -1 | / | 0 | / | 5
CCOc1ccc(N2Nc3n[nH]c(N)c3N2)cc1 | i | 1 | -1 | -13 | i | -1
SMILES | ANO1 block | MC4R barr agon | MIN6 prolif | MC4R antag cAMP | ANO1 activ | HTR2A ag
Brc1ccc2c(c1)OCCOCCOc1cc(Br)ccc1OCCOCCOCCO2 | 100* | 3 | -4 | 8 | i | 0
COc1ccc(CC(=O)OCC(=O)NC2CCCC(C)C2C)cc1OC (stereo unspecified) | / | 0 | 6 | 6 | i | 0
O=C(O)c1ccccc1Nc1cccc(C(F)(F)F)c1 | / | -1 | -3 | -1 | i | -1
COc1ccc(C(=O)NC(C)c2cnn(-c3ccccn3)c2C)o1 (stereo unspecified) | i | -5 | -1 | 10 | i | 12
O=C(NCCCN1CCCC1)c1[nH]c(C(F)(F)F)nc1-c1ccccc1 | / | / | / | / | / | 2
NC(=Nc1ccccc1)Nc1ccccc1 | i | 2 | 3 | -9 | -14* | -2
CC(C)Cn1c(SC(C)C(=O)NCC2CCCO2)nc2ccc(Cl)cc2c1=O (stereo unspecified) | / | -1 | 3 | -2 | -25* | 3
CN(C)CCCN(C(=O)COc1ccccc1)c1nc2ccc(Cl)cc2s1 | i | 4 | -2 | 9 | -6* | -9
CCOc1ccc(NC(=O)/C(C#N)=C\c2ccc(N3CCCC3)c(C)c2)cc1 | / | 13* | / | 0 | i | -3
CCOC(=O)c1c(S(=O)(=O)N2CCC(C)CC2)c(C)n(C)c1C | i | -4 | -1 | 9 | i | -2
Cn1cc(C(=O)c2ccc(Cl)cc2)cc1-c1nc2ccccc2n1C | 100* | -3 | -3 | 4 | i | 1
NC(=O)c1cc(S(=O)(=O)NCc2ccc(F)cc2)cs1 | i | 0 | 0 | 10 | -14* | 0
O=C(CN1CCOCC1)Nc1nc(-c2ccc3c(c2)CCN3S(=O)(=O)c2ccccc2)cs1 | i | -2 | -1 | 6 | i | 15*
COC(=O)c1ccc(CNC(=O)C2CCC(=O)N(CCc3ccccc3)C2)cc1 (stereo unspecified) | i | -3 | -4 | 2 | i | 0
COc1ccc(CNC(=O)/C=C/[C@H]2O[C@@H](n3ccc(=O)[nH]c3=O)[C@H](O)[C@@H]2O)cc1 | / | / | / | / | / | 4
Cc1cnc(C(=O)OCC(=O)NC(C)c2ccccc2)cn1 (stereo unspecified) | / | -1 | 1 | 4 | i | 10
Oc1ccc(CCNc2ncnc3ccc(Cl)cc23)cc1 | 100* | 1 | -8 | 23 | i | 5
C=CCN1C(=O)/C(=C\c2ccc(Cl)cc2)N=C1SCC(=O)NCCC | i | -2 | -1 | 9 | -27* | 0
O=C(Nc1ccc(Cl)c(S(=O)(=O)N2CCOCC2)c1)c1ccc2c(c1)OCCO2 | i | -1 | 0 | 11 | i | -4
COc1ccccc1CC(=O)Nc1ccc(NC(=O)c2cccs2)cc1 | i | 0 | -3 | -1 | i | -2
COc1ccc2c(c1OC)C(=O)N(c1cccc(C)c1)C2=O | i | -2 | 4 | 3 | -4.9* | -2
